SMILES strings stand for the structures.

The values below come from ChEMBL document CHEMBL3784997 (J Med Chem, 2016).

Experiment [1] deals with T1, Adenosine receptor A1 (Homo sapiens) (UniProt P30542).
T1 sequence (whole entry): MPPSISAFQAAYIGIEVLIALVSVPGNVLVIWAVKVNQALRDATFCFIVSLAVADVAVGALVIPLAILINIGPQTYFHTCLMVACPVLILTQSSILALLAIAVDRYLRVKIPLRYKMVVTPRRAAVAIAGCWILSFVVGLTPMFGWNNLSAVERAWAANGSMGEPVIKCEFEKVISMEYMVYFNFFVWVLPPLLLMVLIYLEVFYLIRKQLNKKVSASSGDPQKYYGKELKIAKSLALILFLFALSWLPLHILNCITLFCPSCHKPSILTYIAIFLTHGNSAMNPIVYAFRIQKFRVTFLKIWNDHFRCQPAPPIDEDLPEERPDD
The experiment is described as follows: Displacement of [3H]DPCPX from human Adenosine A1 receptor expressed in CHO cells at 1 uM after 60 mins. It counts as cell-based. The gist of the method:
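Competition binding on membranes from CHO cells expressing human A1, labelled with 2 nM [3H]DPCPX. Non-specific binding was defined with 10 µM R-PIA, and incubation was at 25 °C for 60 min. The value is percent inhibition of specific binding at 1 µM test compound (n = 2, average).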

In experiment [2] the target is Adenosine receptor A2a (Homo sapiens) (UniProt P29274). The experiment is described as follows: Displacement of [3H]ZM241385 from human Adenosine A2A receptor expressed in HeLa cells at 1 uM after 30 mins. In kind it is cell-based. The gist of the method: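 Membranes from HeLa cells expressing human A2A were labelled with 3 nM [3H]ZM241385, with non-specific binding defined by 50 µM NECA, and incubated at 25 °C for 30 min. The value is percent displacement of specific binding at 1 µM test compound (n = 2).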

For experiment [3], the target named is T2, Adenosine receptor A2b (Homo sapiens) (UniProt P29275).
T2 sequence (whole entry): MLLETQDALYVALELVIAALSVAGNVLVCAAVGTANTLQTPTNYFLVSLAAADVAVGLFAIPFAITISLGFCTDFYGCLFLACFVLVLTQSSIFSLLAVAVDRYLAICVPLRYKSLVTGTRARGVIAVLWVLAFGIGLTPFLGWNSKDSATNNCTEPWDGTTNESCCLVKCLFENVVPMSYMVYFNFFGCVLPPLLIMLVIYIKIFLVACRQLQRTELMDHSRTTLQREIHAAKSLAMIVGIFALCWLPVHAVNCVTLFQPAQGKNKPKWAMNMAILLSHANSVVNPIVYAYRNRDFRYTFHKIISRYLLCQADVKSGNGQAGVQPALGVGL
The experiment is described as follows: Displacement of [3H]DPCPX from human Adenosine A2B receptor expressed in HEK293 cells at 1 uM after 30 mins. It counts as cell-based. The method in brief: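 Membranes from HEK-293 cells expressing human A2B were labelled with 35 nM [3H]DPCPX, with non-specific binding defined by 400 µM NECA, and incubated at 25 °C for 30 min.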
On the technique in general: Displacement assays read how much labelled ligand stays bound in the presence of the test substance.

In another experiment the target is T3, Adenosine receptor A3 (Homo sapiens, UniProt P0DMS8).
T3 sequence (P0DMS8 whole entry): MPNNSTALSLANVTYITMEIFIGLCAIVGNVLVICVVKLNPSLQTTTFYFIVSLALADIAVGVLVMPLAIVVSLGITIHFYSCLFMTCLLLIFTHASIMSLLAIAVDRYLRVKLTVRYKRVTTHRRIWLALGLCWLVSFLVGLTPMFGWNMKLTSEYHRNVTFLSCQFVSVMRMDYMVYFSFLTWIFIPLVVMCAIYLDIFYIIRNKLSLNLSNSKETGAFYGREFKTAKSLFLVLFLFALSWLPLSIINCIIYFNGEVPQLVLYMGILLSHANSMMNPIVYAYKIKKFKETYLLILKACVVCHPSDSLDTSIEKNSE
In words: Displacement of [3H]NECA from human Adenosine A3 receptor expressed in HeLa cells after 180 mins.

Experiment [4] concerns the target T4, Adenosine receptor A2b (Homo sapiens, UniProt P29275).
T4 sequence (P29275 whole entry): T2 sequence (whole entry)
The experiment is described as follows: Displacement of [3H]DPCPX from human Adenosine A2B receptor expressed in HEK293 cells after 30 mins. In kind it is cell-based.

The target in experiment [5] is T5, Adenosine receptor A3 (Homo sapiens) (UniProt P0DMS8).
T5 sequence (whole entry): T3 sequence (P0DMS8 whole entry)
In words: Displacement of [3H]NECA from human Adenosine A3 receptor expressed in HeLa cells at 1 uM after 180 mins.

Experiment [6] deals with T2, Adenosine receptor A2b (Homo sapiens). The experiment is described as follows: Antagonist activity at human Adenosine A2B receptor expressed in HEK293 cells assessed as inhibition of NECA-induced cAMP production preincubated for 15 mins followed by NECA addition measured after 15 mins by enzyme immunoassay. In kind it is functional, cell-based. The method in brief:
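HEK293 cells seeded at 10000 cells/well and grown at 37 °C, 5% CO2 in EMEM F-12 with 10% FCS and 1% L-glutamine. After washing, cells were preincubated 15 min at 37 °C with compound and 30 µM rolipram in EMEM-F12/25 mM HEPES pH 7.4. NECA was then added for 15 min at 37 °C. cAMP was read by enzyme immunoassay after kit lysis; n = 3, each in duplicate.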
In general terms: Cyclic AMP is a second messenger, typically raised through Gs and lowered through Gi signalling.

The target of experiment [7] is T4, Adenosine receptor A2b. The experiment is described as follows: Displacement of [3H]OSIP339391 from human recombinant Adenosine A2B receptor expressed in HEK293 cells after 60 mins. In kind it is cell-based.

Sequence of Adenosine receptor A2a (Homo sapiens) (P29274 whole entry): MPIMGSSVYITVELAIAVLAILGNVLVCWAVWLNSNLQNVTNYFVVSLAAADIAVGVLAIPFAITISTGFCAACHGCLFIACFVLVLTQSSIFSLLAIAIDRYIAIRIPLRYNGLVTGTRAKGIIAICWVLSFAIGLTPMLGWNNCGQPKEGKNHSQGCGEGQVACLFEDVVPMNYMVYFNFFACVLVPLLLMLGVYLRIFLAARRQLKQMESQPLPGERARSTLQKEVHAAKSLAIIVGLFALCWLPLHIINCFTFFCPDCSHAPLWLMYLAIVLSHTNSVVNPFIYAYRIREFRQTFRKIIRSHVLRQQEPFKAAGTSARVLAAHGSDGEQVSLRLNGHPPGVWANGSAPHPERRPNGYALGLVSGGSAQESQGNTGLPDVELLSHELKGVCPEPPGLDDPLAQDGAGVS

By Ki is commonly meant a dissociation constant, usually derived from enzyme kinetics or from competition with a known ligand. On to `CCOC(=O)C1=C(C)Nc2nccn2C1c1cccs1` (racemic), for which the Activity in experiment [1] was 2%; in experiment [2] it was 2%; in experiment [3], 8%. This molecule displayed a Ki at Adenosine receptor A3 of 4610 nM.

In the case of `CCOC(=O)C1=C(C)Nc2ncnn2C1c1ccsc1` (racemic), the values for the Activity in experiment [1], in experiment [2] and in experiment [5] were 3%, 21% and 2%, respectively. The affinity on Adenosine receptor A2b [4], expressed as Ki, was 699 nM.

With `CCOC(=O)C1=C(C)Nc2nc3ccccc3n2C1c1ccsc1` (racemic), the Activity in experiment [1] was found to be 3%; in experiment [2], 10%; in experiment [5], 2%. The molecule further returned an inhibition constant (Ki) on Adenosine receptor A2b [4] of 29.7 nM.

With `CC1=C(C(=O)OC(C)C)C(c2ccoc2)n2c(nc3ccccc32)N1` (racemic), the results for the Activity in experiment [1], in experiment [2] and in experiment [5] were 12%, 22% and 2%, respectively. Also, affinity on Adenosine receptor A2b [4] was put at a Ki of 11.4 nM.

Consider `CCOC(=O)C1=C(C)Nc2nc3ccccc3n2C1c1ccoc1` (racemic), for which the Activity in experiment [1] came to 7%; in experiment [2], 11%; in experiment [5], 1%. Moreover, the inhibition constant Ki on Adenosine receptor A2b [4] turned out to be 20.6 nM.

For `CC1=C(C(=O)OC(C)C)C(c2ccoc2)n2ncnc2N1` (racemic), the Activity in experiment [1] is 2%; in experiment [2] it was 2%; in experiment [5] it was 20%. This molecule registered a Ki on Adenosine receptor A2b [4] of 350 nM.

For `CC1=C(C(=O)OC(C)C)C(c2ccco2)n2ccnc2N1` (racemic), the Activity was 3% in experiment [1], 4% in experiment [2] and 2% in experiment [5]. Besides, the affinity at Adenosine receptor A2b [4] corresponds to a Ki of 85.6 nM.

As usually defined, the Kb is the affinity of an antagonist, worked out from how it opposes an agonist. Take `CC1=C(C(=O)OC(C)C)C(c2ccco2)n2c(nc3ccccc32)N1` (racemic): the Activity in experiment [1] was determined as 20%; in experiment [2], 25%; in experiment [5], 2%. Moreover, the antagonist equilibrium constant (Kb) in experiment [6] was determined as 27 nM.

Turning to `CC1=C(C(=O)OC(C)C)C(c2cccs2)n2ccnc2N1` (racemic), the figures for the Activity in experiment [1], in experiment [2] and in experiment [5] were 3%, 3% and 5%, respectively. On Adenosine receptor A2b [4], this molecule returned an inhibitory constant (Ki) of 728 nM.

`CC1=C(C(=O)OC(C)C)C(c2ccsc2)n2ncnc2N1` (racemic): the Activity in experiment [1] was 3%; in experiment [2], 2%; in experiment [5], 5%. This molecule had an inhibition constant (Ki) on Adenosine receptor A2b [4] of 817 nM.

Turning to `CC(=O)NCCNc1nc(-c2ccccc2)nc2nc(C(=O)N3CCN(CCCc4ccccc4)CC3)[nH]c12`, at Adenosine receptor A2b [7], the Ki was 0.5 nM.

`CC1=C(C(=O)OC(C)C)C(c2ccsc2)n2ccnc2N1` (racemic): the Activity is 3% in experiment [1], 1% in experiment [2] and 1% in experiment [5]. On Adenosine receptor A2b [4], this molecule came in with an inhibition constant (Ki) of 847 nM.

With `CC1=C(C(=O)OC(C)C)C(c2ccco2)n2ncnc2N1` (racemic), the Activity in experiment [1] is 2%; in experiment [2], 5%; in experiment [5] it was 2%. For the same molecule, affinity on Adenosine receptor A2b [4] was put at a Ki of 55.6 nM. In addition, the Kb in experiment [6] was 266 nM.
